{"source": "ChEMBL document CHEMBL1687827", "about": "“Profiling the Aspergillus fumigatus proteome in response to caspofungin” (2011)", "key": {"Aspergillus fumigatus [1]": {"system": "Aspergillus fumigatus", "test": "Induction of change in 60s ribosomal protein L24, putative gene expression in drug-susceptible Aspergillus fumigatus KU80 delta-akuB at 0.12 ug/ml after 24 hrs in YPD medium by microarray analysis relative to control", "format": "functional", "summary_of_the_method": "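Mycelia grown in YPD ± 0.12 μg/ml caspofungin (1 × 10⁵ conidia/ml, 37°C, shaking) and harvested at 24 or 48 h. Total RNA extracted, DNase-treated and quality-checked; 2 μg labelled per TIGR SOP M007 and hybridized to whole-genome arrays. Three independent experiments with dye flip (6 replicates); drug vs untreated fold change.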"}, "Aspergillus fumigatus [2]": {"system": "Aspergillus fumigatus", "test": "Induction of change in alanine aminotransferase, putative protein level in iTRAQ-116 labelled secreted fraction of drug-resistant Aspergillus fumigatus EMFR-S678P at 0.12 ug/ml after 48 hrs in YPD medium by MS (MS/MS) analysis relative to control", "format": "functional, organism-based", "summary_of_the_method": "(§1)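 Conidia at 1 × 10⁵/ml were grown at 37°C, shaking at 225 rpm, in YPD with or without 0.12 μg/ml caspofungin for 24 or 48 h. The culture filtrate was kept as the secreted fraction. Mycelia were lysed by French press in HEPES/glycerol/EDTA/PMSF/DTT buffer, and the 5,000 × g pellet was washed to give CW/PM. Proteins were reduced, alkylated and trypsin-digested at 37°C overnight, then iTRAQ-labelled and run by 2D LC-MS/MS. Ratios are the median of unique-peptide ratios, median-normalized, versus the no-drug control.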"}, "Aspergillus fumigatus [3]": {"system": "Aspergillus fumigatus", "test": "Induction of change in translation elongation factor eEF-3, putative protein level in iTRAQ-118 labelled cell wall fraction of drug-susceptible Aspergillus fumigatus KU80 delta-akuB at 0.12 ug/ml after 24 hrs in YPD medium by MS (MS/MS) analysis relative to control", "format": "functional", "summary_of_the_method": "(§2)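 Conidia (1 × 10⁵/ml) grown in YPD, 37°C, 225 rpm, ± 0.12 μg/ml caspofungin; filtrate taken as secreted fraction, French-press lysate 5,000 × g pellet as cell wall/plasma membrane. Trypsin digests 8-plex iTRAQ-labelled (drug-free channels as references), pooled, 2D-chromatography, MS/MS. Median-normalized; protein ratio = median of unique-peptide ratios, log2 normalized.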"}, "Aspergillus fumigatus [4]": {"system": "Aspergillus fumigatus", "test": "Induction of change in GNAT family acetyltransferase, putative protein level in iTRAQ-118 labelled cell wall fraction of drug-resistant Aspergillus fumigatus EMFR-S678P at 0.12 ug/ml after 24 hrs in YPD medium by MS (MS/MS) analysis relative to control", "format": "functional, organism-based", "summary_of_the_method": "as §1"}, "Aspergillus fumigatus [5]": {"system": "Aspergillus fumigatus", "test": "Induction of change in GNAT family acetyltransferase, putative protein level in iTRAQ-116 labelled secreted fraction of drug-resistant Aspergillus fumigatus EMFR-S678P at 0.12 ug/ml after 48 hrs in YPD medium by MS (MS/MS) analysis relative to control", "format": "functional", "summary_of_the_method": "as §1"}, "Aspergillus fumigatus [6]": {"system": "Aspergillus fumigatus", "test": "Induction of change in GNAT family acetyltransferase, putative protein level in iTRAQ-118 labelled cell wall fraction of drug-susceptible Aspergillus fumigatus KU80 delta-akuB at 0.12 ug/ml after 24 hrs in YPD medium by MS (MS/MS) analysis relative to control", "format": "functional", "summary_of_the_method": "(§3)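 Conidia at 1 × 10⁵/ml grown shaking at 37°C in YPD with or without 0.12 μg/ml caspofungin; mycelia filtered at 24 or 48 h. Secreted fraction taken from the filtrate; cell wall/plasma membrane pellet recovered after French-press lysis and a 5,000 × g spin. Proteins trypsin-digested and iTRAQ-labelled, drug vs no-drug channels at each time, then 2D LC-MS/MS. Protein ratio is the median of ratios from uniquely assigned peptides after median normalization.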"}, "Aspergillus fumigatus [7]": {"system": "Aspergillus fumigatus", "test": "Induction of change in SUN domain protein (Uth1), putative protein level in iTRAQ-118 labelled cell wall fraction of drug-resistant Aspergillus fumigatus EMFR-S678P at 0.12 ug/ml after 24 hrs in YPD medium by MS (MS/MS) analysis relative to control", "format": "functional", "summary_of_the_method": "as §1"}, "Aspergillus fumigatus [8]": {"system": "Aspergillus fumigatus", "test": "Induction of change in alkaline serine protease protein level in iTRAQ114 labelled cell wall fraction of drug-susceptible Aspergillus fumigatus KU80 delta-akuB at 0.12 ug/ml after 24 hrs in YPD medium by MS (MS/MS) analysis relative to control", "format": "functional", "summary_of_the_method": "as §3"}, "Aspergillus fumigatus [9]": {"system": "Aspergillus fumigatus", "test": "Induction of change in phosphoglycerate kinase PgkA, putative protein level in iTRAQ-118 labelled cell wall fraction of drug-resistant Aspergillus fumigatus EMFR-S678P at 0.12 ug/ml after 24 hrs in YPD medium by MS (MS/MS) analysis relative to control", "format": "functional", "summary_of_the_method": "as §1"}, "Aspergillus fumigatus [10]": {"system": "Aspergillus fumigatus", "test": "Induction of change in ribosomal protein L27a gene expression in drug-susceptible Aspergillus fumigatus KU80 delta-akuB at 0.12 ug/ml after 24 hrs in YPD medium by microarray analysis relative to control", "format": "functional", "summary_of_the_method": "(§4)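 Mycelia grown from 1 × 10⁵ conidia/ml in YPD at 37°C, 225 rpm, with or without 0.12 μg/ml caspofungin. Total RNA extracted, DNase-treated; 2 μg labelled per TIGR SOP M007 for whole-genome array hybridization. Three independent experiments with dye flip (6 replicates); >2-fold change deemed significant.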"}, "Aspergillus fumigatus [11]": {"system": "Aspergillus fumigatus", "test": "Induction of change in Ribosomal protein S13p/S18e protein level in iTRAQ114 labelled cell wall fraction of drug-susceptible Aspergillus fumigatus KU80 delta-akuB at 0.12 ug/ml after 24 hrs in YPD medium by MS (MS/MS) analysis relative to control", "format": "functional", "summary_of_the_method": "as §3"}, "Aspergillus fumigatus [12]": {"system": "Aspergillus fumigatus", "test": "Induction of change in extracellular conserved serine-rich protein level in iTRAQ-116 labelled secreted fraction of drug-resistant Aspergillus fumigatus EMFR-S678P at 0.12 ug/ml after 48 hrs in YPD medium by MS (MS/MS) analysis relative to control", "format": "functional", "summary_of_the_method": "as §1"}, "Aspergillus fumigatus [13]": {"system": "Aspergillus fumigatus", "test": "Induction of change in sur7 protein, putative gene expression in drug-susceptible Aspergillus fumigatus KU80 delta-akuB at 0.12 ug/ml after 24 hrs in YPD medium by microarray analysis relative to control", "format": "functional", "summary_of_the_method": "as §4"}, "Aspergillus fumigatus [14]": {"system": "Aspergillus fumigatus", "test": "Induction of change in Ribosomal L28e protein family protein level in iTRAQ114 labelled secreted fraction of drug-susceptible Aspergillus fumigatus KU80 delta-akuB at 0.12 ug/ml after 24 hrs in YPD medium by MS (MS/MS) analysis relative to control", "format": "functional", "summary_of_the_method": "as §3"}, "Aspergillus fumigatus [15]": {"system": "Aspergillus fumigatus", "test": "Induction of change in Plasma membrane H-ATPase Pma1 protein level in iTRAQ114 labelled cell wall fraction of drug-resistant Aspergillus fumigatus EMFR-S678P at 0.12 ug/ml after 24 hrs in YPD medium by MS (MS/MS) analysis relative to control", "format": "functional", "summary_of_the_method": "as §1"}, "Aspergillus fumigatus [16]": {"system": "Aspergillus fumigatus", "test": "Induction of change in ribosomal protein L14 protein level in iTRAQ114 labelled secreted fraction of drug-susceptible Aspergillus fumigatus KU80 delta-akuB at 0.12 ug/ml after 24 hrs in YPD medium by MS (MS/MS) analysis relative to control", "format": "functional", "summary_of_the_method": "as §2"}, "Aspergillus fumigatus [17]": {"system": "Aspergillus fumigatus", "test": "Induction of change in ubiquinol-cytochrome C reductase complex core protein 2, putative protein level in iTRAQ-118 labelled cell wall fraction of drug-susceptible Aspergillus fumigatus KU80 delta-akuB at 0.12 ug/ml after 24 hrs in YPD medium by MS (MS/MS) analysis relative to control", "format": "functional", "summary_of_the_method": "as §2"}, "Aspergillus fumigatus [18]": {"system": "Aspergillus fumigatus", "test": "Induction of change in citrate synthase, eukaryotic protein level in iTRAQ-116 labelled cell wall fraction of drug-susceptible Aspergillus fumigatus KU80 delta-akuB at 0.12 ug/ml after 48 hrs in YPD medium by MS (MS/MS) analysis relative to control", "format": "functional", "summary_of_the_method": "as §3"}}, "note": "The source made the active and inactive calls. The rule behind the calls is not given here.", "data": [{"smiles": "CC[C@H](C)C[C@H](C)CCCCCCCCC(=O)N[C@H]1C[C@@H](O)[C@@H](NCCN)NC(=O)[C@@H]2[C@@H](O)CCN2C(=O)[C@H]([C@H](O)CCN)NC(=O)[C@H]([C@H](O)[C@@H](O)c2ccc(O)cc2)NC(=O)[C@@H]2C[C@@H](O)CN2C(=O)[C@H]([C@@H](C)O)NC1=O", "note": "[CASPOFUNGIN]", "values": [{"measurement": "fold change (FC)", "setting": "Aspergillus fumigatus [1]", "value": 3.5}, {"measurement": "Activity", "setting": "Aspergillus fumigatus [2]", "value": "inactive"}, {"measurement": "fold change (FC)", "setting": "Aspergillus fumigatus [3]", "value": 2.1}, {"measurement": "Activity", "setting": "Aspergillus fumigatus [4]", "value": "inactive"}, {"measurement": "fold change (FC)", "setting": "Aspergillus fumigatus [5]", "value": -1.07}, {"measurement": "fold change (FC)", "setting": "Aspergillus fumigatus [6]", "value": -2.6}, {"measurement": "fold change (FC)", "setting": "Aspergillus fumigatus [7]", "value": 1.07}, {"measurement": "fold change (FC)", "setting": "Aspergillus fumigatus [8]", "value": 1.3}, {"measurement": "fold change (FC)", "setting": "Aspergillus fumigatus [9]", "value": -1.15}, {"measurement": "fold change (FC)", "setting": "Aspergillus fumigatus [10]", "value": 3.6}, {"measurement": "fold change (FC)", "setting": "Aspergillus fumigatus [11]", "value": 2.3}, {"measurement": "fold change (FC)", "setting": "Aspergillus fumigatus [12]", "value": -1.07}, {"measurement": "fold change (FC)", "setting": "Aspergillus fumigatus [13]", "value": -5.2}, {"measurement": "fold change (FC)", "setting": "Aspergillus fumigatus [14]", "value": -1.6}, {"measurement": "fold change (FC)", "setting": "Aspergillus fumigatus [15]", "value": -1.15}, {"measurement": "fold change (FC)", "setting": "Aspergillus fumigatus [16]", "value": -1.1}, {"measurement": "fold change (FC)", "setting": "Aspergillus fumigatus [17]", "value": -2}, {"measurement": "fold change (FC)", "setting": "Aspergillus fumigatus [18]", "value": -1.2}]}]}
